In ChEMBL document CHEMBL2203249, “Optimization of a small tropomyosin-related kinase B (TrkB) agonist 7,8-dihydroxyflavone active in mouse models of depression” (J Med Chem, 2012):
Calls of active or inactive are those of the source. The calls are words filed in the database; no cut-off is given here.

How the values were obtained:
[1] = molecular target: BDNF/NT-3 growth factors receptor (Rattus norvegicus) (UniProt Q63604); test: Agonist activity at TrkB receptor in E17 rat embryo primary neurons assessed as TrkB phosphorylation at tyrosine 817 at 500 nM after 15 mins by immunoblotting analysis; type: functional
Summary of the method: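 Primary cortical cultures from E17 rat embryos were exposed to 500 nM for 15 min. Lysates were immunoblotted for p-TrkB and p-Akt (20 μg per lane). Two replicate experiments.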

[2] = tested on: Mus musculus; test: Agonist activity at TrkB receptor in C57BL/J6 mouse brain assessed as Akt phosphorylation at serine 473 in hippocampus at 1 mg/kg, po after 4 hrs by ELISA; type: functional, organism-based; set-up: dose 1 mg/kg
Summary of the method: (§1)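 Male C57BL/6 mice, two months old, received a single 1 mg/kg oral dose, with saline controls. Brain was taken at set time points and lysed. Phospho-Akt S473 was measured by sandwich ELISA on 20 μg lysate: overnight capture at 4°C, detection antibody, HRP secondary and TMB, read at 450 minus 650 nm. Two replicate experiments, one-way ANOVA against control.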

[3] = tested on: Mus musculus; test: Agonist activity at TrkB receptor in C57BL/J6 mouse brain assessed as TrkB phosphorylation at tyrosine 816 in hippocampus at 1 mg/kg, po after 4 hrs by immunoblotting analysis; type: functional, organism-based; set-up: dose 1 mg/kg
Summary of the method: (§2)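 Male C57BL/6 mice, two months old, received a single 1 mg/kg oral dose, with saline controls. Brain or hippocampus was collected 4 h later (time-course samples at various times). Homogenates were ultracentrifuged and 40 μg supernatant was immunoblotted for p-TrkB, p-Akt and p-MAPK.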

[4] = tested on: Mus musculus; test: Agonist activity at TrkB receptor in C57BL/J6 mouse brain assessed as MAPK phosphorylation in hippocampus at 1 mg/kg, po after 4 hrs by immunoblotting analysis; type: functional, organism-based; set-up: dose 1 mg/kg; summary of the method: as §2
[5] = tested on: Mus musculus; test: Agonist activity at TrkB receptor in C57BL/J6 mouse brain assessed as Akt phosphorylation at serine 473 in hippocampus at 1 mg/kg, po after 4 hrs by immunoblotting analysis; type: functional, organism-based; set-up: dose 1 mg/kg; summary of the method: as §2
[6] = tested on: Mus musculus; test: AUC (infinity) in mouse at 1 mg/kg, iv by HPLC analysis; type: ADME, organism-based, Plasma; set-up: time infinity, dose 1 mg/kg, route intravenous; conditions: in vivo
Summary of the method: (§3)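 Mice of 20–30 g, 6–8 weeks old, dosed i.v. or orally. Blood was drawn at 3, 10, 30, 60, 120, 240, 360 and 480 min into lithium-heparin tubes, spun at 2500 × g for 15 min at 4°C within 1 h and stored at −20°C. Plasma was analysed by HPLC, 3 mice per time point. AUC was calculated by the linear/log trapezoidal method.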

[7] = tested on: Mus musculus; test: AUC last in mouse at 1 mg/kg, iv by HPLC analysis; type: ADME, organism-based, Plasma; set-up: time 0 - last, dose 1 mg/kg, route intravenous; conditions: in vivo; summary of the method: as §3
[8] = tested on: Mus musculus; test: Volume of distribution at steady state in mouse at 1 mg/kg, iv by HPLC analysis; type: ADME, organism-based; set-up: dose 1 mg/kg, route intravenous; conditions: in vivo
Summary of the method: (§4)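 Mice (20–30 g, 6–8 weeks old) were dosed i.v. or orally. Blood was drawn into lithium-heparin tubes at 3, 10, 30, 60, 120, 240, 360 and 480 min, with 3 mice per time point. Plasma was separated at 2500 × g for 15 min at 4°C within 1 h and stored at −20°C. Samples were analysed by HPLC, and AUC was calculated by the linear/log trapezoidal method.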

[9] = tested on: Mus musculus; test: Volume of distribution in mouse at 1 mg/kg, iv by HPLC analysis; type: ADME, organism-based; set-up: dose 1 mg/kg, route intravenous; conditions: in vivo; summary of the method: as §4
[10] = tested on: Mus musculus; test: Elimination half life in mouse at 1 mg/kg, iv by HPLC analysis; type: ADME, organism-based; set-up: dose 1 mg/kg, route intravenous; conditions: in vivo; summary of the method: as §3
[11] = tested on: HepG2; test: Genotoxicity in human HepG2 cells assessed as induction of DNA lesion at 100 uM after 24 hrs by comet assay; type: toxicity, cell-based; conditions: hepg2, 24 h
Summary of the method: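 HepG2 cells were exposed to 100 μM for 24 h, with etoposide as positive control. Cells were embedded in agarose, lysed 2 h at 4°C at pH 10, unwound 40 min in alkali at pH >13 and electrophoresed at 25 V for 30 min at 4°C. After ethidium bromide staining, comet-tail nuclei were counted in >100 cells per field. Three independent experiments, one-way ANOVA.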

[12] = tested on: HepG2; test: Genotoxicity in human HepG2 cells assessed as micronuclei formation at 50 uM after 24 hrs by DAPI staining; type: toxicity, cell-based; conditions: hepg2, 24 h
Summary of the method: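 HepG2 cells were exposed to 50 μM for 24 h, with benzo(a)pyrene as positive control. Cells were swollen in hypotonic KCl/NaCl for 10 min at 37°C, fixed in methanol/acetic acid 3:1 and stained with DAPI at 2 μg/ml. Three independent experiments, one-way ANOVA.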

[13] = tested on: HepG2; test: Cytotoxicity against human HepG2 cells assessed as cell death upto 100 uM after 24 hrs by LDH assay; type: cell-based; conditions: hepg2, 24 h
Summary of the method: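 HepG2 cells were exposed to a range of concentrations up to 100 μM for 24 h, and cytotoxicity was measured by LDH release. n=3.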

[14] = tested on: Mus musculus; test: Agonist activity at TrkA receptor in C57BL/J6 mouse brain assessed as TrkA phosphorylation at tyrosine 794 in cortex at 5 mg/kg, po administered qd for 21 days by immunoblotting analysis; type: functional, organism-based; set-up: dose 5 mg/kg
[15] = tested on: Mus musculus; test: Agonist activity at TrkB receptor in C57BL/J6 mouse brain assessed as TrkB phosphorylation at tyrosine 816 in cortex at 5 mg/kg, po administered qd for 21 days by immunoblotting analysis; type: functional, organism-based; set-up: dose 5 mg/kg
[16] = tested on: Mus musculus; test: Antidepressant activity in C57BL/J6 mouse assessed as increase in locomotion at 5 mg/kg, po qd for 21 days tested on day 22 by locomotor activity assay; type: functional, organism-based; set-up: dose 5 mg/kg
Summary of the method: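 Male C57BL/6J mice were gavaged with 5 mg/kg/day or saline vehicle for 21 days. On day 22, ambulation (consecutive photobeam breaks) was recorded in automated chambers for 2 h in 30-min intervals. n=6, two-way ANOVA.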

[17] = tested on: Mus musculus; test: Antidepressant activity in C57BL/J6 mouse assessed as reduction of immobility at 5 mg/kg, po administered qd for 21 days recorded in last 4 mins by forced swim test; type: functional, organism-based; set-up: dose 5 mg/kg
Summary of the method: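 Male C57BL/6J mice, 2–3 months old, were gavaged daily for 21 days with drug (5 or 2.5 mg/kg) or saline and adapted to the test room for 2 days. With no preswim, each mouse was placed for 6 min in a 16-cm cylinder of 24 °C water, 14 cm deep. Immobility in the last 4 min was scored blind and compared by unpaired t-test (n=6 or 8).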

[18] = tested on: Mus musculus; test: Agonist activity at TrkB receptor in C57BL/J6 mouse brain assessed as Akt phosphorylation at serine 473 at 1 mg/kg, po after 8 hrs by ELISA relative to control; type: functional; summary of the method: as §1
[19] = tested on: Mus musculus; test: Agonist activity at TrkB receptor in C57BL/J6 mouse brain assessed as Akt phosphorylation at serine 473 at 1 mg/kg, po by immunoblotting analysis; type: functional, organism-based; set-up: dose 1 mg/kg; summary of the method: as §2
[20] = tested on: Mus musculus; test: Agonist activity at TrkB receptor in C57BL/J6 mouse brain assessed as TrkB phosphorylation at tyrosine 706 at 1 mg/kg, po by immunoblotting analysis; type: functional, organism-based; set-up: dose 1 mg/kg; summary of the method: as §2
[21] = tested on: Mus musculus; test: Agonist activity at TrkB receptor in C57BL/J6 mouse brain assessed as Akt phosphorylation at serine 473 at 1 mg/kg, po after 4 hrs by ELISA; type: functional, organism-based; set-up: dose 1 mg/kg; summary of the method: as §1
[22] = tested on: Mus musculus; test: Agonist activity at TrkB receptor in C57BL/J6 mouse brain assessed as Akt phosphorylation at serine 473 at 1 mg/kg, po after 1 hr by ELISA; type: functional, organism-based; set-up: dose 1 mg/kg; summary of the method: as §1
[23] = tested on: Mus musculus; test: Agonist activity at TrkB receptor in C57BL/J6 mouse brain assessed as Akt phosphorylation at serine 473 at 1 mg/kg, po after 8 hrs by ELISA; type: functional, organism-based; set-up: dose 1 mg/kg; summary of the method: as §1

BDNF/NT-3 growth factors receptor (Rattus norvegicus), sequence (Q63604 whole entry): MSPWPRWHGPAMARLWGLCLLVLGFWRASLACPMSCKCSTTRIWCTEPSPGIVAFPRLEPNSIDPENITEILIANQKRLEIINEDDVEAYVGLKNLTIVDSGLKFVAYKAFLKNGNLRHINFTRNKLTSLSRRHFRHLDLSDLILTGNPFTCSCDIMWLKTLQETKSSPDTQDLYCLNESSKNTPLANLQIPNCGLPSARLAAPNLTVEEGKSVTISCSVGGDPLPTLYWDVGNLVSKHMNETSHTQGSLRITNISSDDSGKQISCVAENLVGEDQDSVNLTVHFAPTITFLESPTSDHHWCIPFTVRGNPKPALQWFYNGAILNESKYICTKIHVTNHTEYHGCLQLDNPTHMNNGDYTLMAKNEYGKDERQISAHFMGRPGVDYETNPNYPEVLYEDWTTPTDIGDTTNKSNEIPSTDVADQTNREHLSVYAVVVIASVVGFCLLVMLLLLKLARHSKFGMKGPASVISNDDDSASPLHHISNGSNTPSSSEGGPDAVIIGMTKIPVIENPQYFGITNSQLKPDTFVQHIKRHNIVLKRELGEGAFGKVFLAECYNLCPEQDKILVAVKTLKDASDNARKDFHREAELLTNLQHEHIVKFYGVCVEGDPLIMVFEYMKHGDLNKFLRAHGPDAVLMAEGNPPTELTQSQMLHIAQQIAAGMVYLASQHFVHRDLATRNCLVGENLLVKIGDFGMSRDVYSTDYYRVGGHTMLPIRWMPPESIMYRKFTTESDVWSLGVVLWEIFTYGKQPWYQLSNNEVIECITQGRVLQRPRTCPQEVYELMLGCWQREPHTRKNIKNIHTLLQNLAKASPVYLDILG

SMILES: O=c1cc(-c2ccc(F)cc2)oc2c(O)c(O)ccc12
- Activity [1]: inactive

SMILES: O=c1c(F)c(-c2ccccc2)oc2c(O)c(O)ccc12
- Activity [2]: Active
- Activity [3]: Active
- Activity [1]: Active

SMILES: O=c1cc(-c2cncnc2)oc2c(O)c(O)ccc12
- Activity [2]: Active
- Activity [3]: Active
- Activity [1]: Active

SMILES: Br.CN(C)c1ccc(-c2cc(=O)c3ccc(O)c(O)c3o2)cc1
- Activity [2]: Active
- Activity [4]: Active
- Activity [5]: Active
- Activity [3]: Active
- Activity [1]: Active
- AUC [6]: 5943 ng·min/mL
- AUClast [7]: 5930 ng·min/mL
- Vdss [8]: 0.803 L/kg
- Vz [9]: 2.117 L/kg
- beta t1/2 [10]: 9 min

SMILES: CN(C)c1ccc(-c2cc(=O)c3ccc4nc[nH]c4c3o2)cc1
- Activity [11]: Toxic
- Activity [12]: Non-toxic
- Activity [13]: Non-toxic
- Activity [14]: inactive
- Activity [15]: Active
- Activity [16]: Active
- Activity [17]: Active
- Activity [18]: 250%
- Activity ([19]; TDE = time-dependent effect): tde
- Activity ([20]; TDE = time-dependent effect): tde
- Activity [2]: Active
- Activity [4]: Active
- Activity [5]: Active
- Activity [3]: Active
- Activity [1]: Active

SMILES: O=c1cc(-c2ccc(F)cc2)[nH]c2c(O)c(O)ccc12
- Activity [2]: Active
- Activity [3]: Active
- Activity [1]: inactive

SMILES: O=c1c(F)c(-c2cccc(O)c2)oc2c(O)c(O)ccc12
- Activity [14]: inactive
- Activity [15]: Active
- Activity [17]: Active
- Activity [21]: inactive
- Activity [22]: Active
- Activity [19]: inactive
- Activity [20]: inactive
- Activity [2]: Active
- Activity [3]: Active
- Activity [1]: Active
- Activity [23]: inactive

SMILES: CN(C)c1ccc(-c2cc(=O)c3c(F)cc(O)c(O)c3o2)cc1
- Activity [2]: Active
- Activity [3]: Active
- Activity [1]: Active

SMILES: O=c1cc(-c2ccc(N3CCCC3)cc2)oc2c1ccc1nc[nH]c12
- Activity [11]: Non-toxic
- Activity [12]: Non-toxic
- Activity [13]: Non-toxic

SMILES: O=c1cc(-c2ccccc2)oc2c(O)c(O)cc(F)c12
- Activity [2]: Active
- Activity [3]: Active
- Activity [1]: Active

SMILES: O=c1cc(-c2ccccc2)[nH]c2c(O)c(O)ccc12
- Activity [2]: Active
- Activity [3]: Active
- Activity [1]: inactive

SMILES: c1ccc2c(c1)cc1ccc3cccc4ccc2c1c34
- Activity [12]: Toxic

SMILES: CN(C)c1cccc(-c2cc(=O)c3ccc(O)c(O)c3o2)c1
- Activity [2]: Active
- Activity [3]: Active
- Activity [1]: Active
